From ChEMBL document CHEMBL6115053, “Optimization and Characterization of N-Acetamide Indoles as Antimalarials That Target PfATP4” (J Med Chem, 2025)
Values after ≈ are worked out from the molar mass of the structure shown. Values joined by “and” are separate entries in the source; they are usually repeats but may differ in a detail not shown here. Equal entries are not always repeated. Active and inactive are the calls of the source. No cut-off for these calls is given here.

What was measured:
[1] = Metabolic stability in human liver microsome assessed as intrinsic clearance; type: ADME; conditions: microsomes
[2] = molecular target: T1, P-type sodium-transporting ATPase4 (Plasmodium falciparum (isolate 3D7)) (UniProt A0A143ZZK9); assay: Inhibition of Plasmodium falciparum 3D7 ATP4 assessed as reduction in Na+-ATPase activity at 2 uM incubated for 10 mins under high [Na+] condition in absence of KAE609
T1 sequence (whole entry): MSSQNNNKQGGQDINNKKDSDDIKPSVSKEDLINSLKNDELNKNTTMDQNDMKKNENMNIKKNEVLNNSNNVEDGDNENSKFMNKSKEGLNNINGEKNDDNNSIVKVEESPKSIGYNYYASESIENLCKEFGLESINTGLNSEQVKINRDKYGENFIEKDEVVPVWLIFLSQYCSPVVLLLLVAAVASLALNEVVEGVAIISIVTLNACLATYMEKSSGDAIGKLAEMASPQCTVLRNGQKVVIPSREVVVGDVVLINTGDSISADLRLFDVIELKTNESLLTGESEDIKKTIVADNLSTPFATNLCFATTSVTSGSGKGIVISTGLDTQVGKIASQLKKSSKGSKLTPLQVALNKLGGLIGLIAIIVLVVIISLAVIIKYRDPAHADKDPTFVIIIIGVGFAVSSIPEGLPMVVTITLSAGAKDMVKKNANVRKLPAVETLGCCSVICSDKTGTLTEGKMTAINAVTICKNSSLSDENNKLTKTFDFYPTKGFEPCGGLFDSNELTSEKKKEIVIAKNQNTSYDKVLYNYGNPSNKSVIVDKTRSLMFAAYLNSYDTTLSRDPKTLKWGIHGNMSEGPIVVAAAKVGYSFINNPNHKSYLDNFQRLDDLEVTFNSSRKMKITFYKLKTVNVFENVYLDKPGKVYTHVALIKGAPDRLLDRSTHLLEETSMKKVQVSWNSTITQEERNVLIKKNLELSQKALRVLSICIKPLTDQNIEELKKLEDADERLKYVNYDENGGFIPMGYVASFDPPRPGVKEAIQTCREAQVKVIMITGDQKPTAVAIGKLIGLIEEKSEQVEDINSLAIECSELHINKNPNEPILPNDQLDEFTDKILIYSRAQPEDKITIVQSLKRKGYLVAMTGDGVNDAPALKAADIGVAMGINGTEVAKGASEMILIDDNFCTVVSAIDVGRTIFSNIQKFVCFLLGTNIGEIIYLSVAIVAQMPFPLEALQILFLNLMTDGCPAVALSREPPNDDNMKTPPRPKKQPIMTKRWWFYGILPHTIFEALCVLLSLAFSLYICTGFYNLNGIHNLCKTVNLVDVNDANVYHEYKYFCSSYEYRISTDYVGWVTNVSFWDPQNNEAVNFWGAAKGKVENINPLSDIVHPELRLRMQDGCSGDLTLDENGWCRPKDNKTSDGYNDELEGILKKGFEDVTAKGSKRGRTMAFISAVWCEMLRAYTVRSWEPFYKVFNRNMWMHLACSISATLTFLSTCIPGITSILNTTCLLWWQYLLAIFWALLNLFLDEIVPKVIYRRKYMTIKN

[3] = tested on: Plasmodium falciparum; assay: Antiplasmodial activity against asexual Plasmodium falciparum 3D7 infected in human […] cells assessed as reduction in parasite growth measured for 72 hrs by LDH assay; type: functional, organism-based; conditions: 3D7, 72 h
[4] = Lipophilicity, logD of compound at pH 7.4 by shake-flask method; type: physicochemical; conditions: buffer
[5] = Inhibition of Plasmodium falciparum Dd2 ATP4 G358S mutant assessed as reduction in Na+-ATPase activity incubated for 10 mins in presence of ATP
Method in brief: (§1)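 Membranes were prepared from Dd2-Polδ parasites (wild-type PfATP4) or Dd2-Polδ-PfATP4G358S parasites. ATPase activity was read as Pi production, with 1 mM Na2ATP, at high [Na+] (152 mM) and low [Na+] (2 mM). PfATP4-associated activity is the high-Na+ minus low-Na+ Pi, expressed as % of the high-Na+ control, over a concentration range. Data are means ± SEM of 2–5 independent membrane preparations.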

[6] = Metabolic stability in rat hepatocyte […] assessed as intrinsic clearance measured per 10^6 cells; type: ADME, cell-based; conditions: hepatocytes
[7] = Aqueous solubility in PBS buffer at pH 7.4; type: physicochemical
[8] = Inhibition of Plasmodium falciparum Dd2 ATP4 assessed as reduction in Na+-ATPase activity incubated for 10 mins in presence of ATP; method in brief: as §1
[9] = molecular target: T2, P-type sodium-transporting ATPase4 (Plasmodium falciparum (isolate 3D7), UniProt A0A143ZZK9); assay: Inhibition of Plasmodium falciparum 3D7 ATP4
T2 sequence (A0A143ZZK9 whole entry): T1 sequence (whole entry)

[10] = tested on: HepG2; assay: Cytotoxicity against human HepG2 cells assessed as inhibition of cell growth incubated for 48 hrs by celltiterglo assay; type: toxicity, cell-based; conditions: hepg2, 48 h
[11] = tested on: Plasmodium berghei; assay: Antimalarial activity against Plasmodium berghei ANKA infected in female BALB/c mouse assessed as reduction in parasitemia at 50 mg/kg, po measured for 2 to 72 hrs post infection by Giemsa staining based light microscopy; type: functional; parameters: scale not given: the % may be the effect or the level left; conditions: time 2-72 hrs
[12] = Tmax in CD-1 mouse at 20 mg/kg, po; type: ADME, organism-based; conditions: in vivo
[13] = tested on: Plasmodium falciparum; assay: Antimalarial activity against Plasmodium falciparum NF54 infected assessed as inhibition of male gamete formation incubated for 48 hrs by automated bright field microscopic analysis; type: functional, organism-based; conditions: NF54, 48 h
[14] = Permeability across basolateral to apical side in human Caco-2 cells; type: ADME, cell-based
[15] = Clearance in CD-1 mouse at 20 mg/kg, po; type: ADME, organism-based; conditions: in vivo
[16] = Permeability across apical to basolateral side in human Caco-2 cells; type: ADME, cell-based
[17] = Half life in CD-1 mouse at 20 mg/kg, po; type: ADME, organism-based; conditions: in vivo
[18] = tested on: Plasmodium falciparum; assay: Antiplasmodial activity against Plasmodium flaciparum NF54 stage V gametocytes infected in Anopheles stephensi with parasite infected blood meal assessed as reduction in oocyst count at 500 nM measured 7 days post blood infection by light microscopic analysis relative to control; type: functional; parameters: scale not given: the % may be the effect or the level left; conditions: time 7 day
Method in brief: (§2)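 Stage V gametocytes of P. falciparum NF54 were treated with compound and fed to Anopheles stephensi in a standard membrane feeding assay. Midguts were dissected 7 days after the blood meal and oocysts counted. Results were given as average oocyst intensity ± SEM, with a t test against vehicle.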

[19] = AUC (0 to last) in CD-1 mouse at 20 mg/kg, po; type: ADME, organism-based; conditions: in vivo
[20] = Metabolic stability in mouse liver microsome assessed as intrinsic clearance; type: ADME; conditions: microsomes
[21] = tested on: Plasmodium falciparum; assay: Antimalarial activity against Plasmodium falciparum NF54 infected assessed as inhibition of female gamete formation incubated for 48 hrs by automated bright field microscopic analysis; type: functional, organism-based; conditions: NF54, 48 h
[22] = tested on: Plasmodium falciparum; assay: Antiplasmodial activity against Plasmodium flaciparum NF54 stage V gametocytes infected in Anopheles stephensi with parasite infected blood meal assessed as reduction in oocyst count at 100 nM measured 7 days post blood infection by light microscopic analysis relative to control; type: functional; parameters: scale not given: the % may be the effect or the level left; conditions: time 7 day; method in brief: as §2
[23] = Cmax in CD-1 mouse at 20 mg/kg, po; type: ADME, organism-based; conditions: in vivo
[24] = tested on: Plasmodium berghei; assay: Antimalarial activity against Plasmodium berghei ANKA infected in female BALB/c mouse assessed as parasitemia at 50 mg/kg, po measured for 2 to 72 hrs post infection by Giemsa staining based light microscopy; type: functional; conditions: time 2-72 hrs
[25] = tested on: Plasmodium falciparum; assay: Antiplasmodial activity against multidrug-resistant Plasmodium falciparum Dd2 harboring plasmodium falciparum ATP4 I398F/P990R/D1247Y mutant by SYBR green staining based analysis; type: functional, organism-based
[26] = tested on: Plasmodium falciparum; assay: Antiplasmodial activity against Plasmodium falciparum 3D7 infected in RBC assessed as reduction in deoxythymidine triphosphate level at 20 nM incubated for 5 hrs by LC-MS analysis; type: functional, organism-based
[27] = tested on: Plasmodium falciparum; assay: Antiplasmodial activity against N-(2,6-difluorophenyl)-2-(6-(5-methyl-1,3,4-oxadiazol-2-yl)-1H-indol-1-yl)acetamide-resistant Plasmodium falciparum Dd2 harboring plasmodium falciparum ATP4 D425E mutant by SYBR green staining based analysis; type: functional, organism-based
[28] = tested on: Plasmodium falciparum; assay: Antiplasmodial activity against Plasmodium falciparum 3D7 infected in RBC assessed as reduction in deoxythymidine diphosphate level at 20 nM incubated for 5 hrs by LC-MS analysis; type: functional, organism-based
[29] = tested on: Plasmodium falciparum; assay: Antiplasmodial activity against Plasmodium falciparum 3D7 infected in human […] cells incubated for 72 hrs; type: functional, organism-based; conditions: 3D7, 72 h
[30] = tested on: Plasmodium falciparum; assay: Antiplasmodial activity against W454-resistant population 1 Plasmodium falciparum 3D7 harboring Plasmodium falciparum ATP4 L928F mutant by LDH assay; type: functional, organism-based
[31] = tested on: Plasmodium falciparum; assay: Antiplasmodial activity against multidrug-resistant Plasmodium falciparum Dd2 harboring plasmodium falciparum ATP4 G358S mutant by SYBR green staining based analysis; type: functional, organism-based
[32] = tested on: Plasmodium falciparum; assay: Antiplasmodial activity against N-(2,6-difluorophenyl)-2-(6-(5-methyl-1,3,4-oxadiazol-2-yl)-1H-indol-1-yl)acetamide-resistant Plasmodium falciparum Dd2 harboring plasmodium falciparum ATP4 F156L mutant by SYBR green staining based analysis; type: functional, organism-based
[33] = tested on: Plasmodium falciparum; assay: Antiplasmodial activity against Plasmodium falciparum 3D7 infected in RBC assessed as reduction in nucleotide level at 20 nM incubated for 5 hrs by LC-MS analysis; type: functional, organism-based
[34] = tested on: Plasmodium falciparum; assay: Antiplasmodial activity against N-(2,6-difluorophenyl)-2-(6-(5-methyl-1,3,4-oxadiazol-2-yl)-1H-indol-1-yl)acetamide-resistant Plasmodium falciparum Dd2 harbouring ATP4 genome with 2.8 fold CNV by SYBR green staining based analysis; type: functional, organism-based
[35] = tested on: Plasmodium falciparum; assay: Antiplasmodial activity against W454-resistant population 2 Plasmodium falciparum 3D7 harboring Plasmodium falciparum ATP4 L928F mutant by LDH assay; type: functional, organism-based
[36] = tested on: Plasmodium falciparum; assay: Antiplasmodial activity against Plasmodium falciparum 3D7 infected in RBC assessed as reduction in extracellular parasite growth at 6.7 nM measured for 8 hrs by Giemsa-staining based microscopic analysis; type: functional; parameters: scale not given: the % may be the effect or the level left
Method in brief: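 Giemsa-stained thin smears were read at 8 h and the percentages of extracellular and intracellular parasites counted, compared with untreated parasites at 0 h.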

[37] = tested on: Plasmodium falciparum; assay: Antiplasmodial activity against W454-resistant population 3 Plasmodium falciparum 3D7 harboring Plasmodium falciparum ATP4 L928F mutant by LDH assay; type: functional, organism-based
[38] = tested on: Plasmodium falciparum; assay: Antiplasmodial activity against Plasmodium falciparum 3D7 infected in RBC assessed as reduction in deoxycytidine monophosphate level at 20 nM incubated for 5 hrs by LC-MS analysis; type: functional, organism-based
[39] = tested on: Plasmodium falciparum; assay: Antiplasmodial activity against Plasmodium falciparum 3D7 infected in RBC assessed as reduction in pyrimidine-deoxyribonucleotides level at 20 nM incubated for 5 hrs by LC-MS analysis; type: functional, organism-based

Q: With `Cn1cc(-c2ccc3c(C#N)cn(CC(=O)Nc4ccccc4Cl)c3c2)cn1` as the compound, how does the “intrinsic clearance (CLint)” value [1] read?
A: Its value is 62 µL/min/mg.

Q: And the inhibition [2]?
A: Its inhibition is “Active”.

Q: And the EC50 [3]?
A: The EC50 was 240 nM.

Q: And the logD [4]?
A: The logD was 3.

Q: What about the IC50 [5] of the same compound?
A: Its IC50 is 1100 nM.

Q: What about the “intrinsic clearance (CLint)” value [6] of the same compound?
A: Its value is 59 uL/min/10^6 cells.

Q: What about the solubility kinetic [7] of the same compound?
A: Its solubility kinetic is 4.9 µM (≈ 1.91 µg/mL).

Q: And the IC50 [8]?
A: The IC50 was 230 nM and 1100 nM.

Q: What about the IC50 [9] of the same compound?
A: The IC50 was 150 nM.

Q: And the CC50 [10]?
A: Its CC50 is greater than 40000 nM.

Q: What does the source list for `COc1cc(NC(=O)Cn2cc(Cl)c3cc(F)c(-c4cnn(C)c4)cc32)cc(OC)c1OC`?
A: Activity [11]: 55%; Tmax [12]: 5.33 h; EC50 [13]: 210 nM; intrinsic clearance (CLint) [1]: < 3.5 µL/min/mg; permeability [14]: 1.5 10^-6 cm/s; CL/F [15]: 42 mL/min/kg; permeability [16]: 0.8 10^-6 cm/s; half-life [17]: 2.16 h; Activity [18]: 83%; AUC(0-t) [19]: 8190 ng·h/mL; EC50 [3]: 13 nM; logD [4]: 4.8; intrinsic clearance (CLint) [20]: 6.8 µL/min/mg; intrinsic clearance (CLint) [6]: 2.6 uL/min/10^6 cells; solubility kinetic [7]: < 2.5 µM; EC50 [21]: 250 nM; Activity [22]: 59%; Cmax [23]: 700 ng/mL; Activity [24]: 15.3%; CC50 [10]: > 40000 nM

Q: Which results are given for `C[C@H]1Cc2c([nH]c3cc(Cl)c(F)cc23)[C@@]2(N1)C(=O)Nc1ccc(Cl)cc12` [CIPARGAMIN]?
A: EC50 [25]: 4 nM; Activity [26]: inactive; EC50 [27]: 2 nM; Activity [28]: inactive; EC50 [29]: 1 nM; EC50 [30]: < 2 nM; EC50 [31]: > 100 nM; EC50 [32]: 3 nM; Activity [33]: inactive; EC50 [34]: 4 nM; EC50 [35]: < 2 nM; Activity [36]: ~24%; EC50 [37]: 2 nM; Activity [38]: inactive; Activity [39]: inactive
